The values that follow come from ChEMBL document CHEMBL4052819 (2017).

What is called MIC is the smallest concentration in the dilution series that meets the test's criterion for growth inhibition.

≈ marks a conversion by molar mass, not a printed value. Calls of active or inactive are those of the source. Non-standard residues stand in square brackets, D forms with d. Residues, ends and D or L forms follow the SMILES beside them. *: point of attachment. Octanoyl = CCCCCCCC(=O)*; Dab = NCC[C@H](N)C(=O)O

The subject of assay [1] is Staphylococcus aureus. The assay can be described thus: Antibacterial activity against Staphylococcus aureus ATCC 29213 after 18 to 20 hrs in presence of 95% serum by broth microdilution method. Format: functional. In outline:
(§1)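 Same microdilution with human serum as medium: compound 2-fold diluted in 100% serum, mixed 1:1 with 90% serum holding ~1.5 × 10^5 CFU/mL, giving 95% serum and final 0.5–64 μg/mL. MIC read as no visible growth after incubation as for the broth test.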
(In general: In broth dilution the organism is exposed to a series of concentrations in liquid medium.)

Assay [2] concerns Acinetobacter baumannii. The assay can be described thus: Potentiation of vancomycin-mediated antibacterial activity against Acinetobacter baumannii ATCC 19606 assessed as decrease in vancomycin MIC at 4 ug/ml by checkerboard method relative to control. The assay is classed as functional, ATCC 19606 = CIP 70.34 = JCM 6841.
The next assay concerns Enterococcus faecium. The assay can be described thus: Antibacterial activity against Enterococcus faecium ATCC 19434 after 18 to 20 hrs by broth microdilution method. Format: functional. In outline: (§2)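 Broth microdilution in tryptic soy broth: 2-fold dilutions mixed 1:1 with ~1.5 × 10^5 CFU/mL inoculum, final 0.5–32 μg/mL; 37 °C, 18–20 h. MIC taken as lowest concentration giving no visible growth. At least three independent experiments, one replicate each.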

Assay [3] deals with Klebsiella pneumoniae. The assay can be described thus: Potentiation of ampicillin-mediated antibacterial activity against Klebsiella pneumoniae ATCC 13883 assessed as decrease in ampicillin MIC at 4 ug/ml by checkerboard method relative to control. The assay is classed as functional.
The test system of assay [4] is Staphylococcus aureus. Put plainly: Antibacterial activity against Staphylococcus aureus ATCC 29213 after 18 to 20 hrs by broth microdilution method. Format: functional. In outline:
as §2

In assay [5] the test system is Acinetobacter baumannii. Put plainly: Potentiation of erythromycin-mediated antibacterial activity against Acinetobacter baumannii ATCC 19606 assessed as decrease in erythromycin MIC at 4 ug/ml by checkerboard method relative to control. Format: functional, ATCC 19606 = CIP 70.34 = JCM 6841.
The test system of assay [6] is Escherichia coli. The assay can be described thus: Antibacterial activity against Escherichia coli ATCC 25922 in presence of 100% serum after 12 hrs by broth microdilution method. As to conditions: ATCC 25922, 12 h. Format: functional. The procedure, abridged:
(§3)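 Serum stability: compound added to 100% human serum at final 64 μg/mL, held at 37 °C, sampled at 0, 6, 12 and 24 h. […] Residual activity compared with untreated control.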

For assay [7], the system named is Klebsiella pneumoniae. The assay can be described thus: Potentiation of clarithromycin-mediated antibacterial activity against Klebsiella pneumoniae ATCC 13883 assessed as decrease in clarithromycin MIC at 4 ug/ml by checkerboard method relative to control. Format: functional.
Assay [8] concerns Acinetobacter baumannii. The assay can be described thus: Potentiation of rifampicin-mediated antibacterial activity against Acinetobacter baumannii ATCC 19606 assessed as rifampicin MIC at 2 ug/ml by checkerboard method (reference value: 16 ug/ml). The assay is classed as functional. The conditions noted are these: ATCC 19606 = CIP 70.34 = JCM 6841.
Assay [9] has as its system Escherichia coli. Put plainly: Antibacterial activity against Escherichia coli ATCC 25922 after 18 to 20 hrs by broth microdilution method. Format: functional. The procedure, abridged: as §2
Assay [10] has as its system Escherichia coli. Put plainly: Antibacterial activity against Escherichia coli ATCC 25922 in presence of 100% serum after 24 hrs by broth microdilution method. The assay is classed as functional. The conditions noted are these: ATCC 25922, 24 h. In outline: as §3
In assay [11] the test system is Pseudomonas aeruginosa. The assay can be described thus: Bactericidal activity against Pseudomonas aeruginosa ATCC 27853. Format: functional. As to conditions: read-out: MBC99.9. In outline:
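MBC from MIC plates at end point: 50 μL from each well with no visible growth plated on tryptic soy agar and counted. MBC taken as lowest concentration giving ≥99.9% fall in viable count relative to initial inoculum. Three independent experiments, one replicate each.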

Assay [12] deals with Escherichia coli. Put plainly: Antibacterial activity against Escherichia coli ATCC 25922 after 18 to 20 hrs in presence of 95% serum by broth microdilution method. Format: functional. The procedure, abridged:
as §1

For assay [13], the system named is Staphylococcus aureus. The assay can be described thus: Antibacterial activity against methicillin-resistant Staphylococcus aureus ATCC 43300 after 18 to 20 hrs by broth microdilution method. Format: functional. In outline: (§4)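 Broth microdilution in tryptic soy broth: 2-fold dilutions mixed 1:1 with ~1.5 × 10^5 CFU/mL bacterial suspension in TSB, final 0.5–32 μg/mL, 37 °C for 18–20 h. MIC = lowest concentration with no visible growth. At least three independent experiments, one replicate each.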

The test system of assay [14] is Klebsiella pneumoniae. Put plainly: Potentiation of erythromycin-mediated antibacterial activity against Klebsiella pneumoniae ATCC 13883 assessed as decrease in erythromycin MIC at 4 ug/ml by checkerboard method relative to control. The assay is classed as functional.
Assay [15] deals with Escherichia coli. The assay can be described thus: Antibacterial activity against Escherichia coli ATCC 25922 in presence of 100% serum after 6 hrs by broth microdilution method. The assay is classed as functional. The conditions noted are these: ATCC 25922, 6 h. The procedure, abridged: as §3
Assay [16] deals with Acinetobacter baumannii. The assay can be described thus: Potentiation of rifampicin-mediated antibacterial activity against Acinetobacter baumannii ATCC 19606 assessed as decrease in rifampicin MIC at 4 ug/ml by checkerboard method relative to control. The assay is classed as functional, ATCC 19606 = CIP 70.34 = JCM 6841.
The subject of assay [17] is Acinetobacter baumannii. Put plainly: Potentiation of ampicillin-mediated antibacterial activity against Acinetobacter baumannii ATCC 19606 assessed as decrease in ampicillin MIC at 4 ug/ml by checkerboard method relative to control. Format: functional, ATCC 19606 = CIP 70.34 = JCM 6841.
The subject of assay [18] is Klebsiella pneumoniae. Put plainly: Potentiation of rifampicin-mediated antibacterial activity against Klebsiella pneumoniae ATCC 13883 assessed as decrease in rifampicin MIC at 2 ug/ml by checkerboard method relative to control. Format: functional.
Assay [19] deals with Pseudomonas aeruginosa. The assay can be described thus: Antibacterial activity against Pseudomonas aeruginosa ATCC 27853 after 18 to 20 hrs by broth microdilution method. Format: functional. In outline:
as §2

Assay [20] deals with Klebsiella pneumoniae. Put plainly: Potentiation of rifampicin-mediated antibacterial activity against Klebsiella pneumoniae ATCC 13883 assessed as rifampicin MIC at 2 ug/ml by checkerboard method (reference value: 16 ug/ml). The assay is classed as functional.
Assay [21] has as its system Acinetobacter baumannii. The assay can be described thus: Antibacterial activity against Acinetobacter baumannii ATCC 19606 after 18 to 20 hrs by broth microdilution method. Format: functional. As to conditions: ATCC 19606 = CIP 70.34 = JCM 6841.
For assay [22], the system named is Klebsiella pneumoniae. The assay can be described thus: Potentiation of vancomycin-mediated antibacterial activity against Klebsiella pneumoniae ATCC 13883 assessed as decrease in vancomycin MIC at 4 ug/ml by checkerboard method relative to control. The assay is classed as functional.
Assay [23] concerns Escherichia coli. Put plainly: Antibacterial activity against Escherichia coli ATCC 25922 in presence of 100% serum measured immediately post compound addition in serum by broth microdilution method. Format: functional. In outline: as §3
In assay [24] the test system is Pseudomonas aeruginosa. The assay can be described thus: Bactericidal activity against Pseudomonas aeruginosa ATCC 27853 after 60 mins in presence of LPS. The assay is classed as functional. The procedure, abridged: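 P. aeruginosa at ~10^6 CFU/mL in TSB with E. coli O111:B4 LPS (final 10, 25, 50 or 100 μg/mL), then compound at final 16 μg/mL. Incubated 37 °C, 200 rpm, 60 min; survivors counted on TSA. Three independent experiments, one replicate each.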

In assay [25] the test system is Klebsiella pneumoniae. The assay can be described thus: Antibacterial activity against Klebsiella pneumoniae ATCC 13883 after 18 to 20 hrs by broth microdilution method. Format: functional.
Assay [26] concerns Acinetobacter baumannii. The assay can be described thus: Potentiation of clarithromycin-mediated antibacterial activity against Acinetobacter baumannii ATCC 19606 assessed as decrease in clarithromycin MIC at 4 ug/ml by checkerboard method relative to control. The assay is classed as functional, ATCC 19606 = CIP 70.34 = JCM 6841.
Assay [27] relates to Klebsiella pneumoniae. Put plainly: Antibacterial activity against polymyxin-resistant Klebsiella pneumoniae UAMS-KPPR3 after 18 to 20 hrs by broth microdilution method. Format: functional.
Assay [28] deals with Escherichia coli. The assay can be described thus: Antibacterial activity against polymyxin-resistant Escherichia coli AR 0494 expressing mcr1 after 18 to 20 hrs by broth microdilution method. Format: functional. In outline:
as §4

The subject of assay [29] is Escherichia coli. The assay can be described thus: Antibacterial activity against polymyxin-resistant Escherichia coli UAMS-ECPR2 after 18 to 20 hrs by broth microdilution method. The assay is classed as functional. The procedure, abridged: as §4
Assay [30] relates to Klebsiella pneumoniae. The assay can be described thus: Antibacterial activity against polymyxin-resistant Klebsiella pneumoniae UAMS-KPPR1 after 18 to 20 hrs by broth microdilution method. The assay is classed as functional.
For assay [31], the system named is Escherichia coli. The assay can be described thus: Antibacterial activity against polymyxin-resistant Escherichia coli UAMS-ECPR1 after 18 to 20 hrs by broth microdilution method. Format: functional. The procedure, abridged:
as §4

As to `CCCCCCCC(=O)N[C@@H](CCN)C(=O)N[C@H](C(=O)N[C@@H](CCN)C(=O)N[C@H](Cc1ccccc1)C(=O)N[C@@H](CC(C)C)C(=O)N[C@@H](CCN)C(=O)N[C@@H](C(=O)N[C@@H](CC(C)C)C(=O)N[C@@H](CCN)C(N)=O)C(C)C)[C@@H](C)CC` (Octanoyl-[Dab]I[Dab][dF]L[Dab][dV]L[Dab]-NH2), the MIC with Staphylococcus aureus [1] was 16 µg/mL; in the assay on Enterococcus faecium, 32 µg/mL (≈ 28.3 µM); against Staphylococcus aureus [4], more than 32 µg/mL; in the assay with Escherichia coli [6] it was 1 to 2 µg/mL; with Acinetobacter baumannii [8], 0.0019 µg/mL; in the assay with Escherichia coli [9] it was 4 to 16 µg/mL (≈ 3.54 to 14.2 µM). Further, the MIC in the assay with Escherichia coli [10] is 2 µg/mL; in the assay on Escherichia coli [12], 2 to 4 µg/mL; in the assay with Staphylococcus aureus [13] it was 32 µg/mL (≈ 28.3 µM); in the assay with Escherichia coli [15] it was 2 µg/mL; in the assay on Pseudomonas aeruginosa [19], 2 to 4 µg/mL (≈ 1.77 to 3.54 µM); with Klebsiella pneumoniae [20], 0.0019 to 0.0039 µg/mL. Besides, the MIC in the assay on Acinetobacter baumannii [21] was not below 32 µg/mL; in the assay on Escherichia coli [23], 1 to 2 µg/mL; with Klebsiella pneumoniae [25] it was more than 32 µg/mL. For the same compound, the “fold change (FC)” value with Acinetobacter baumannii [2] was 64 - 128; with Klebsiella pneumoniae [3] it was 1; in the assay with Acinetobacter baumannii [5], 128 - 256; in the assay on Klebsiella pneumoniae [7] it was 2048; with Klebsiella pneumoniae [14], 512; with Acinetobacter baumannii [16] it was 8192. In addition, the “fold change (FC)” value in the assay with Acinetobacter baumannii [17] is 16 - 32; with Klebsiella pneumoniae [18], “>=8192”; in the assay with Klebsiella pneumoniae [22], 2; in the assay on Acinetobacter baumannii [26] it was 4096 - 8192. In the assay with Pseudomonas aeruginosa [11], the MBC amounted to 16 µg/mL (≈ 14.2 µM). Moreover, in the assay on Pseudomonas aeruginosa [24], the outcome was inactive.

With POLYMYXIN B, the MIC is more than 32 µg/mL in the assay on Klebsiella pneumoniae [27]; 2 to 8 µg/mL in the assay on Escherichia coli [28]; 32 µg/mL against Escherichia coli [29]; more than 32 µg/mL with Klebsiella pneumoniae [30]; 32 µg/mL with Escherichia coli [31].
